Several values for one entry are separate records, joined by “and”; a condition that tells them apart may be missing. Equal values may be shown once.
Legend:
Canis familiaris [1] = species: Canis familiaris; test: Percent change in repolarization at 10 Purkinje fibers.; value ranges from 3-7; type: functional, Canis lupus familiaris, Purkinje fiber
Procedure, shortened: (§1)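 Canine Purkinje fibers were held in oxygenated (95% O2–5% CO2) physiological saline, pH 7.35–7.40, at 36 ± 0.5 °C and paced at 1.0 Hz with 2-ms pulses at twice diastolic threshold. Intracellular microelectrodes (3 M KCl) recorded Vmax and APD95 simultaneously. After up to 1 h of stabilization, compounds were tested from 10^-8 to 10^-3 M with 30 min per concentration. One compound per fiber, with vehicle controls. For N ≥ 3, values are the mean with the range.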

Canis familiaris [2] = species: Canis familiaris; test: Percent change from control in the functional refractory period (FRP) at 10 uM conc. on Canine ventricular muscle fibre.; parameters: species or system Canis lupus familiaris, Muscle tissue
Procedure, shortened: (§2)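 Canine right ventricular papillary muscle strips were superfused at 36 ± 0.5 °C with saline gassed with 95% O2/5% CO2. Diastolic threshold was found with 2-ms stimuli at 4000 ms cycle length, then pacing at 4× threshold for 60 min equilibration. FRP was measured at 1000 ms cycle length by S1-S2 premature stimulus after every tenth S1. Conduction time came from a bipolar electrogram. Various compound concentrations were tested, one compound per strip, with vehicle controls. Percent change from control was taken at 10 µM, or the maximum change with its concentration; for N ≥ 3, mean with range.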

Canis familiaris [3] = species: Canis familiaris; test: Percent change from control in conduction time (CT) at 10 uM concentration tested on Canine ventricular muscle fibre.; M is minimal(<10% change in CT); type: functional; details: Canis lupus familiaris, Muscle tissue; procedure, shortened: as §2
Canis familiaris [4] = species: Canis familiaris; test: Maximum percent change in repolarization at 1 uM concentration on Canine Purkinje fibers.; type: functional, Canis lupus familiaris, Purkinje fiber
Procedure, shortened: (§3)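 Isolated canine Purkinje fibers were superfused with physiological saline gassed with 95% O2/5% CO2 (pH 7.35–7.40) at 36 ± 0.5 °C. Paced at 1.0 Hz with 2-ms pulses at twice diastolic threshold. After up to 1 h stabilization, compounds were tested over 10^-8 to 10^-3 M, 30 min per concentration, one compound per fiber, with vehicle controls. Intracellular microelectrodes (3 M KCl) recorded Vmax and APD95; maximum percent change from control is reported with its concentration.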

Cavia porcellus [5] = species: Cavia porcellus; test: Concentration of compound which gives a 20% decrease in contractile force was tested on papillary muscle of guinea pig, activity was expressed as EC-20; NR is not reached..; type: functional; details: Muscle tissue
Procedure, shortened: (§4)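 Contractile force measured in an isolated cardiac muscle preparation. Value is the concentration giving a 20% decrease in force of contraction. NR marks that this decrease was not reached. Values come from individual experiments; for N ≥ 3, the mean is given with the range.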

Canis familiaris [6] = species: Canis familiaris; test: Maximum percent change in repolarization at 0.1 uM concentration on Canine Purkinje fibers.; type: functional, Canis lupus familiaris, Purkinje fiber; procedure, shortened: as §3
Canis familiaris [7] = species: Canis familiaris; test: Maximum Percent change from control in the rate of rise of phase 0 of the action potential at 30 uM concentration on Canine Purkinje fibers.; parameters: species or system Canis lupus familiaris, Purkinje fiber; details: dog, in vitro; procedure, shortened: as §3
Canis familiaris [8] = species: Canis familiaris; test: Percent change from control in the rate of rise of phase 0 of the action potential at 10 uM concentration on Canine Purkinje fibers.; parameters: species or system Canis lupus familiaris, Purkinje fiber; details: dog, in vitro
Canis familiaris [9] = species: Canis familiaris; test: Maximum Percent change from control in the rate of rise of phase 0 of the action potential at 100 uM concentration on Canine Purkinje fibers.; type: Canis lupus familiaris, Purkinje fiber; details: dog, in vitro; procedure, shortened: as §3
Canis familiaris [10] = species: Canis familiaris; test: Maximum percent change in repolarization at 30 uM concentration on Canine Purkinje fibers.; type: functional, Canis lupus familiaris, Purkinje fiber; procedure, shortened: as §3
Canis familiaris [11] = species: Canis familiaris; test: Maximum percent change in conduction time (CT) at 100 uM concentration tested on Canine ventricular muscle fibre; type: functional, Canis lupus familiaris, Muscle tissue; procedure, shortened: as §2
Canis familiaris [12] = species: Canis familiaris; test: Maximum percent change in conduction time (CT) at 0.1 uM concentration tested on Canine ventricular muscle fibre; type: functional, Canis lupus familiaris, Muscle tissue; procedure, shortened: as §2
Canis familiaris [13] = species: Canis familiaris; test: Maximum percent change in repolarization at 100 uM concentration on Canine Purkinje fibers.; type: functional, Canis lupus familiaris, Purkinje fiber; procedure, shortened: as §3
Canis familiaris [14] = species: Canis familiaris; test: Percent change from control in the functional refractory period (FRP) at 10 uM concentration on Canine ventricular muscle fibre.; parameters: species or system Canis lupus familiaris, Muscle tissue; procedure, shortened: as §2
Canis familiaris [15] = species: Canis familiaris; test: Maximum percent change in functional refractory period (FRP) at 10 uM on Canine ventricular muscle fibre.; parameters: species or system Canis lupus familiaris, Muscle tissue; procedure, shortened: as §2
Canis familiaris [16] = species: Canis familiaris; test: Maximum Percent change from control in the rate of rise of phase 0 of the action potential at 0.1 uM concentration on Canine Purkinje fibers.; parameters: species or system Canis lupus familiaris, Purkinje fiber; procedure, shortened: as §3
Canis familiaris [17] = species: Canis familiaris; test: Maximum Percent change from control in the rate of rise of phase 0 of the action potential at 10 uM concentration on Canine Purkinje fibers.; type: functional, Canis lupus familiaris, Purkinje fiber; details: dog, in vitro; procedure, shortened: as §3
Canis familiaris [18] = species: Canis familiaris; test: Percent change in repolarization at 10 Purkinje fibers.; value ranges from -1-49; type: functional, Canis lupus familiaris, Purkinje fiber; procedure, shortened: as §1
Cavia porcellus [19] = species: Cavia porcellus; test: Concentration of compound ( ) which gives a 20% decrease in contractile force was tested on papillary muscle of guinea pig, activity was expressed as EC-20.; NR is not reached.; type: functional; details: Muscle tissue; procedure, shortened: as §4
Canis familiaris [20] = species: Canis familiaris; test: Maximum percent change in conduction time (CT) at 1 uM concentration tested on Canine ventricular muscle fibre; type: functional, Canis lupus familiaris, Muscle tissue; procedure, shortened: as §2
Canis familiaris [21] = species: Canis familiaris; test: Percent change from control in the rate of rise of phase 0 of the action potential at 10 uM concentration on Canine Purkinje fibers.; value ranges from -17.0-2.0; parameters: species or system Canis lupus familiaris, Purkinje fiber; details: dog, in vitro
Canis familiaris [22] = species: Canis familiaris; test: Percent change in repolarization at 10 Purkinje fibers.; value ranges from -6 -2; type: functional, Canis lupus familiaris, Purkinje fiber; procedure, shortened: as §1
Canis familiaris [23] = species: Canis familiaris; test: Percent change from control in the rate of rise of phase 0 of the action potential at 10 uM concentration on Canine Purkinje fibers.; value ranges from -18 - -4; type: organism-based, Canis lupus familiaris, Purkinje fiber; details: dog, in vitro
Canis familiaris [24] = species: Canis familiaris; test: Percent change from control in the functional refractory period (FRP) at 10 uM conc. on Canine ventricular muscle fibre.; value ranges from -1 - 16; parameters: species or system Canis lupus familiaris, Muscle tissue; procedure, shortened: as §2
Canis familiaris [25] = species: Canis familiaris; test: Maximum Percent change from control in the rate of rise of phase 0 of the action potential at 1 uM concentration on Canine Purkinje fibers.; parameters: species or system Canis lupus familiaris, Purkinje fiber; procedure, shortened: as §3
Canis familiaris [26] = species: Canis familiaris; test: Maximum percent change in functional refractory period (FRP) at 100 uM on Canine ventricular muscle fibre.; value ranges from -3 - 26; parameters: species or system Canis lupus familiaris, Muscle tissue; procedure, shortened: as §2
Canis familiaris [27] = species: Canis familiaris; test: The maximum percent change in action potential (Vmax ) at concentration observed (100 uM was tested on Canine Purkinje fibers.; parameters: species or system Canis lupus familiaris, Purkinje fiber; details: dog; procedure, shortened: as §1
Canis familiaris [28] = species: Canis familiaris; test: Maximum percent change in conduction time (CT) at 100 uM concentration tested on Canine ventricular muscle fibre; value ranges from 6-27; type: functional, Canis lupus familiaris, Muscle tissue; procedure, shortened: as §2

For `CCN(CC)CCCNC(=O)c1c(O)cc(C)nc1C`, the APD95 (Canis familiaris [1]) was 5%, the FRP (Canis familiaris [2]) was 13% and the CT (Canis familiaris [3]) was “Minimal”. For the same compound, the APD95 (Canis familiaris [4]) was 4%, the EC20 (Cavia porcellus [5]) was “Not reached” and the APD95 (Canis familiaris [6]) was 5%. It also gave a Vmax (Canis familiaris [7]) of -1%, a Vmax (Canis familiaris [8]) of 4.6% and a Vmax (Canis familiaris [9]) of 7%. It also gave an APD95 (Canis familiaris [10]) of 15% and a CT (Canis familiaris [11]) of -7%.
With `CCN(CC)CCNC(=O)c1[nH]c(C)c(C)c1C` the CT (Canis familiaris [12]) was 7%, the CT (Canis familiaris [3]) was “Minimal” and the APD95 (Canis familiaris [13]) was -9%. It also gave an FRP (Canis familiaris [14]) of 24%, an FRP (Canis familiaris [15]) of 24% and a Vmax (Canis familiaris [16]) of -3%. It also gave a Vmax (Canis familiaris [17]) of -17%, a Vmax (Canis familiaris [9]) of -42% and an APD95 (Canis familiaris [10]) of 12%. For the same compound, the APD95 (Canis familiaris [18]) was 19.7%, the EC20 (Cavia porcellus [19]) was “Not reached” and the CT (Canis familiaris [20]) was -5%. It also gave a Vmax (Canis familiaris [21]) of -6.3%.
For `CCN(CC)CCNC(=O)c1cccc2[nH]ccc12`, the CT (Canis familiaris [3]) was “Minimal”, the APD95 (Canis familiaris [4]) was -6% and the APD95 (Canis familiaris [22]) was -3%. The APD95 (Canis familiaris [13]) was -25%, the Vmax (Canis familiaris [23]) was -10.5% and the Vmax (Canis familiaris [7]) was -22% and -26%. For the same compound, the FRP (Canis familiaris [24]) was 6.3%, the APD95 (Canis familiaris [10]) was -20% and the Vmax (Canis familiaris [25]) was -14%. For the same compound, the FRP (Canis familiaris [26]) was 10.7%, the Vmax (Canis familiaris [27]) was -19% and the CT (Canis familiaris [28]) was 14.7%.

From ChEMBL document CHEMBL1124429, “Heterocyclic analogues of benzamide antiarrhythmic agents” (J Med Chem, 1989)
